Data taken from article PMC7511286 (European Journal of Drug Metabolism and Pharmacokinetics, 2020).
“Also recorded” adds a separate entry of the source.

Legend:
Type in all cases: in vivo, human
[1] = Preliminary two-compartment population pharmacokinetic model on SAD and MAD data
Procedure, shortened: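 A two-compartment model with first-order absorption, inter-compartmental transfer and elimination was fitted to plasma concentrations. Data were fasted single-dose and multiple-dose only; fed and pre-dosing data were excluded and MAD outliers kept. Parameters were ka, V1/F, V2/F, CL/F and Q/F, with k10, k12 and k21 derived from clearance/volume. Values below LLOQ (0.1 μg/ml) were left-censored. No covariate testing.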

[2] = SAD study: single ascending oral dose pharmacokinetics; settings: for CL/F: geometric mean (geometric %CV)
Procedure, shortened: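 Healthy males (n = 6 per group) took oral tablets either fasted (10 h overnight fast, continued 4 h) or 30 min after starting a standardized breakfast. Periods were separated by at least 14 days of washout. Plasma was sampled pre-dose to 168 h; urine was collected 24 h pre-dose and 24 h post-dose. LC-MS/MS used ESI−, LLOQ 0.1 μg/ml. CL/F = dose/AUC0–∞; Vz/F = CL/F/λz; values are geometric means.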

[3] = MAD study: safety and tolerability
Procedure, shortened: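 Healthy males aged 18–55 took oral tablets. Treatment-emergent AEs were recorded by clinical evaluation. Vital signs (blood pressure, pulse), 12-lead and Holter ECG, physical examination, and urine and plasma laboratory tests were also assessed. AEs of special interest were hematuria and retroperitoneal colicky pain with suspected or confirmed nephrolithiasis. Subjects were hospitalized around dosing.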

[4] = base model, inter-individual variability
[5] = single oral 10 mg, fed vs fasted

COc1cccc(-c2ccc(NC(=O)C3=C(C(=O)O)CCC3)c(F)c2)c1 [IMU-838, vidofludimus calcium]
Correlation coefficient IIV CL/F and IIV V1/F ([1]; base model): 0.387 | Exponential residual error ([1]; base model): 41.6 %CV | V1/F (volume in central compartment), population estimate ([1]; base model): 2.98 L | V2/F (volume in peripheral compartment), population estimate ([1]; base model): 6.31 L | ka (absorption rate), population estimate ([1]; base model): 0.15 h⁻¹ | CL/F (apparent total clearance), population estimate ([1]; base model, fasted SAD and MAD data without pre-dosing): 4.47 mL/min | k12 (inter-compartmental rate constant) ([1]; base model, derived, Eq. 2): 0.124 h⁻¹ | k21 (inter-compartmental rate constant) ([1]; base model, derived, Eq. 3): 0.0584 h⁻¹ | IIV on CL/F [1, 4]: 20.8 %CV | IIV on V1/F [1, 4]: 49.4 %CV | half-life ([1]; human, plasma, oral): 2.76 h | half-life ([1]; male, human, plasma, oral): 33.1 h | k el ([1]; male, human, plasma, oral): 2.5e-05 s⁻¹ | accumulation ratio regarding exposure expected following multiple daily dosing ([2]; based on single-dose pharmacokinetics): ~2 | urine samples with concentration below the LLOQ ([2]; single oral 10 mg): all samples | effect of food on pharmacokinetics ([2]; single oral 10 mg, fasted vs fed): Food did not impact the pharmacokinetics; also recorded: no detrimental effect of food intake | CL/F ([2]; single oral 10 mg, fasted, n = 6): 4.064 (15.9) ml/min | blood exposure higher after fed administration compared with fasted [2, 5]: about 32% | geometric mean Cmax higher after fed compared with fasted [2, 5]: about 23% | CL/F ([2]; single oral 10 mg, fed, n = 6): 3.090 (25.5) ml/min | urine samples with concentration below the LLOQ ([2]; single oral 20 mg): four of six samples | CL/F ([2]; single oral 20 mg, fasted, n = 6): 4.218 (17.2) ml/min | CL/F ([2]; single oral 30 mg, fasted, n = 6): 3.633 (29.3) ml/min | CL/F ([2]; single oral 40 mg, fasted, n = 5): 3.480 (21) ml/min | dose dependence of plasma pharmacokinetics ([2]; single oral 10 to 40 mg, fasted): dose-linear | fraction of administered dose excreted in urine during single 24 h period ([2]; single oral 30 and 40 mg): more than 1% | TEAE Abdominal pain upper: number of events ([3]; 25 mg (initiation dose), n = 8): 1 | TEAE Abdominal pain upper: subjects having the event ([3]; 25 mg (initiation dose), n = 8): 1 (12.5) N (%) | TEAE Atrioventricular block first degree: number of events ([3]; 25 mg (initiation dose), n = 8): 1 | TEAE Atrioventricular block first degree: subjects having the event ([3]; 25 mg (initiation dose), n = 8): 1 (12.5) N (%) | TEAE Diarrhea: subjects having the event ([3]; 25 mg (initiation dose), n = 8): 1 (12.5) N (%) | TEAE Nasopharyngitis: subjects having the event ([3]; 25 mg (initiation dose), n = 8): 1 (12.5) N (%) | TEAEs Cardiac disorders Total: number of events ([3]; 25 mg (initiation dose), n = 8): 1 | TEAEs Cardiac disorders Total: subjects having the event ([3]; 25 mg (initiation dose), n = 8): 1 (12.5) N (%) | TEAEs Gastrointestinal disorders Total: number of events ([3]; 25 mg (initiation dose), n = 8): 2 | TEAEs Gastrointestinal disorders Total: subjects having the event ([3]; 25 mg (initiation dose), n = 8): 1 (12.5) N (%) | TEAEs Infections and infestations Total: number of events ([3]; 25 mg (initiation dose), n = 8): 1 | TEAEs Infections and infestations Total: subjects having the event ([3]; 25 mg (initiation dose), n = 8): 1 (12.5) N (%) | TEAEs Total: number of events ([3]; 25 mg (initiation dose), n = 8): 4 | TEAEs Total: subjects having the event ([3]; 25 mg (initiation dose), n = 8): 3 (37.5) N (%) | number of drug-related TEAEs ([3]; 30 mg once daily): 18 | TEAE Abdominal pain: number of events ([3]; 30 mg, n = 12): 1 | TEAE Abdominal pain: subjects having the event ([3]; 30 mg, n = 12): 1 (8.3) N (%) | TEAE Feces soft: number of events ([3]; 30 mg, n = 12): 2 | TEAE Feces soft: subjects having the event ([3]; 30 mg, n = 12): 2 (16.7) N (%) | TEAE Flatulence: subjects having the event ([3]; 30 mg, n = 12): 6 (50.0) N (%) | TEAE Gamma–glutamyl transferase increased: number of events ([3]; 30 mg, n = 12): 2 | TEAE Gamma–glutamyl transferase increased: subjects having the event ([3]; 30 mg, n = 12): 1 (8.3) N (%) | TEAE Headache: subjects having the event ([3]; 30 mg, n = 12): 1 (8.3) N (%) | TEAE Lipase increased: number of events ([3]; 30 mg, n = 12): 1 | TEAE Lipase increased: subjects having the event ([3]; 30 mg, n = 12): 1 (8.3) N (%) | TEAE Musculoskeletal discomfort: number of events ([3]; 30 mg, n = 12): 1 | TEAE Musculoskeletal discomfort: subjects having the event ([3]; 30 mg, n = 12): 1 (8.3) N (%) | TEAE Nausea: subjects having the event ([3]; 30 mg, n = 12): 1 (8.3) N (%) | TEAEs Gastrointestinal disorders Total: number of events ([3]; 30 mg, n = 12): 14 | TEAEs Gastrointestinal disorders Total: subjects having the event ([3]; 30 mg, n = 12): 7 (58.3) N (%) | TEAEs Investigations Total: number of events ([3]; 30 mg, n = 12): 3 | TEAEs Investigations Total: subjects having the event ([3]; 30 mg, n = 12): 2 (16.7) N (%) | TEAEs Musculoskeletal and connective tissue disorders Total: number of events ([3]; 30 mg, n = 12): 1 | TEAEs Musculoskeletal and connective tissue disorders Total: subjects having the event ([3]; 30 mg, n = 12): 1 (8.3) N (%) | TEAEs Nervous system disorders Total: number of events ([3]; 30 mg, n = 12): 1 | TEAEs Nervous system disorders Total: subjects having the event ([3]; 30 mg, n = 12): 1 (8.3) N (%) | TEAEs Renal and urinary disorders Total: number of events ([3]; 30 mg, n = 12): 1 | TEAEs Renal and urinary disorders Total: subjects having the event ([3]; 30 mg, n = 12): 1 (8.3) N (%) | TEAEs Total: number of events ([3]; 30 mg, n = 12): 20
